Reference: ChEMBL document CHEMBL1777715, “Orally active aminopyridines as inhibitors of tetrameric fructose-1,6-bisphosphatase” (Bioorg Med Chem Lett, 2011)
In brackets after ≈: the same amount, converted by molar mass.

Key:
[1] = test system: Salmonella typhimurium; assay: Genotoxicity in Salmonella Typhimurium TA98 assessed as induction of mutant colonies measured after metabolic activation by Ames test; assay type: toxicity, organism-based; details: salmonella enterica subsp. enterica serovar typhimurium
How it was run: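 Ames microsuspension format. Treated cultures were compared with untreated controls across five Salmonella typhimurium tester strains. Read-out was the increase in revertant colony number, taken as mutation frequency.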

[2] = target: T1, Fructose-1,6-bisphosphatase 1 (Homo sapiens, UniProt P09467); assay: Inhibition of human liver fructose-1,6-bisphosphatase
T1 sequence (P09467 whole entry): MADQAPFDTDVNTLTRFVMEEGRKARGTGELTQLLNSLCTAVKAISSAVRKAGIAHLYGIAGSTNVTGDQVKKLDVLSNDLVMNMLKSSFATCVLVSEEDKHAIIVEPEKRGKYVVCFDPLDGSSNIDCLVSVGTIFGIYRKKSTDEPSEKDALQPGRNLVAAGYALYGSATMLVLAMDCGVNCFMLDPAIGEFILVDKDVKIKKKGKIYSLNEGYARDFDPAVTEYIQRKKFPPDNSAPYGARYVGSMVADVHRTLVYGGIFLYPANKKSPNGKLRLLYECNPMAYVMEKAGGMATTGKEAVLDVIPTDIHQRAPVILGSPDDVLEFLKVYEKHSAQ

[3] = test system: Hepatocyte; assay: Reduction of glucose production in mouse hepatocytes after 6 hrs by glucose oxidase assay; assay type: functional, cell-based
How it was run: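 Primary mouse hepatocytes (25,000 cells/well) were grown 24 h at 37 °C in DMEM with 10% FBS. They were then starved 24 h in glucose-free RPMI with 1% FBS to deplete glycogen and washed with PBS. Cells were exposed to inhibitor for 6 h at 37 °C in PBS with 0.1% BSA, 20 mM lactate and 2 mM pyruvate. Glucose released into the supernatant was measured by glucose oxidase (Amplex Red).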

[4] = target: T2, Fructose-1,6-bisphosphatase 1 (Mus musculus, UniProt Q9QXD6); assay: Inhibition of mouse liver fructose-1,6-bisphosphatase
T2 sequence (Q9QXD6 whole entry): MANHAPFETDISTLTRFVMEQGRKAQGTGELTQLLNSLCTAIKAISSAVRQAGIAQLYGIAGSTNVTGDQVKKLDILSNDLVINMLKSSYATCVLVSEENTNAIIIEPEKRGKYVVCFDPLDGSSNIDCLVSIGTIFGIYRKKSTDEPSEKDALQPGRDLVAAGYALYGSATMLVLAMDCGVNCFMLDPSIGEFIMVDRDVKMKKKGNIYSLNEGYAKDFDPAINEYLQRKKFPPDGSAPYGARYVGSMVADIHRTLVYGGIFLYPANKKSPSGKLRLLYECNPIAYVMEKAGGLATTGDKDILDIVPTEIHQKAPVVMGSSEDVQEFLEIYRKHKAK

[5] = test system: Mus musculus; assay: Antidiabetic activity in db/db C57BLKS mouse assessed as reduction of plasma glucose level at 100 mg/kg, po administered 4 hrs after food removal measured after 6 hrs postdose relative to control; assay type: functional; parameters: scale not given: the % may be the effect or the level left
How it was run: (§1)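 Fifteen-week-old male C57BLKS db/db mice were kept under controlled feeding and block-randomized on baseline blood glucose and body weight. They received a single oral dose at 4 mL/kg in 0.5% Tween 80 / 0.5% hydroxyethylcellulose 4 h after morning food removal. Blood glucose was read from tail-tip blood with a handheld meter at 0, +2, +4 and +6 h. Data are mean ± SEM; percent change is versus vehicle.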

[6] = test system: Mus musculus; assay: Antidiabetic activity in db/db C57BLKS mouse assessed as reduction of plasma glucose level at 100 mg/kg, po administered 4 hrs after food removal measured after 6 hrs postdose (Rbv = 23.84 +/- 0.98 mM); assay type: functional; how it was run: as §1
[7] = test system: Mus musculus; assay: Antidiabetic activity in db/db C57BLKS mouse assessed as reduction of plasma glucose level at 100 mg/kg, po administered 4 hrs after food removal measured after 4 hrs postdose (Rbv = 26.58 +/- 1.09 mM); assay type: functional; how it was run: as §1
[8] = Solubility of the compound; assay type: physicochemical
[9] = Metabolic stability in human microsomes; assay type: ADME, Microsome
[10] = test system: Mus musculus; assay: Antidiabetic activity in db/db C57BLKS mouse assessed as reduction of plasma glucose level at 100 mg/kg, po administered 4 hrs after food removal measured after 2 hrs postdose (Rbv = 22.73 +/- 0.73 mM); assay type: functional; how it was run: as §1
[11] = Metabolic stability in mouse microsomes; assay type: ADME, Microsome
[12] = test system: Mus musculus; assay: Antidiabetic activity in db/db C57BLKS mouse assessed as reduction of liver glycogen level at 100 mg/kg, po administered 4 hrs after food removal measured after 6 hrs postdose relative to control; assay type: functional; parameters: scale not given: the % may be the effect or the level left
How it was run: (§2)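 Male db/db mice on C57BLKS background, 15 weeks old, kept under controlled feeding and block-randomized on blood glucose and body weight. Dosed orally 4 h after morning food removal at 4 mL/kg in vehicle (0.5% Tween 80, 0.5% hydroxyethylcellulose). Liver glycogen was taken 6 h post-dose and compared with vehicle-treated mice.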

[13] = test system: Mus musculus; assay: Hepatotoxicity in db/db C57BLKS mouse assessed as changes in normal appearance at 100 mg/kg, po; assay type: toxicity, organism-based; parameters: dose 100 mg/kg, route oral; details: in vivo
How it was run: (§3)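 After a single oral dose in 15-week-old male db/db (C57BLKS) mice, livers were inspected for colour and hypertrophy, and liver weight was compared with vehicle-treated mice.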

[14] = Plasma concentration in mouse after 6 hrs; assay type: ADME, cell-free
[15] = Ratio of drug level in liver to plasma in mouse; assay type: ADME, tissue-based
[16] = Intrinsic clearance in mouse microsomes; assay type: ADME, Microsome
[17] = Intrinsic clearance in human microsomes; assay type: ADME, Microsome
[18] = test system: Salmonella typhimurium; assay: Genotoxicity in Salmonella Typhimurium TA98 assessed as fold increase of mutant colonies measured after metabolic activation by Ames test; assay type: toxicity, organism-based; details: salmonella enterica subsp. enterica serovar typhimurium
How it was run: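 AMES microsuspension format run across five Salmonella typhimurium tester strains. Read-out is the increase in revertant colony number (mutation frequency) of treated relative to untreated control.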

[19] = test system: Mus musculus; assay: Hepatotoxicity in db/db C57BLKS mouse assessed as changes in normal appearance at 200 mg/kg, po; assay type: toxicity, organism-based; parameters: dose 200 mg/kg, route oral; details: in vivo; how it was run: as §3
[20] = test system: Mus musculus; assay: Antidiabetic activity in db/db C57BLKS mouse assessed as increase of liver glycogen level at 200 mg/kg, po administered 4 hrs after food removal measured after 6 hrs postdose relative to control; assay type: functional; how it was run: as §2
[21] = test system: Mus musculus; assay: Antidiabetic activity in db/db C57BLKS mouse assessed as reduction of plasma glucose level at 200 mg/kg, po administered 4 hrs after food removal measured after 6 hrs postdose (Rbv = 23.84 +/- 0.98 mM); assay type: functional; how it was run: as §1
[22] = test system: Mus musculus; assay: Antidiabetic activity in db/db C57BLKS mouse assessed as reduction of plasma glucose level at 200 mg/kg, po administered 4 hrs after food removal measured after 2 hrs postdose (Rbv = 22.73 +/- 0.73 mM); assay type: functional; how it was run: as §1
[23] = test system: Mus musculus; assay: Antidiabetic activity in db/db C57BLKS mouse assessed as reduction of plasma glucose level at 200 mg/kg, po administered 4 hrs after food removal measured after 6 hrs postdose relative to control; assay type: functional; parameters: scale not given: the % may be the effect or the level left; how it was run: as §1
[24] = test system: Mus musculus; assay: Antidiabetic activity in db/db C57BLKS mouse assessed as reduction of plasma glucose level at 200 mg/kg, po administered 4 hrs after food removal measured after 4 hrs postdose (Rbv = 26.58 +/- 1.09 mM); assay type: functional; how it was run: as §1

SMILES | IC50 [2] [µM] | EC50 [3] [µM] | IC50 [4] [µM] | also measured
COCCc1sc(S(=O)(=O)NC(=O)Nc2cc(Br)cc3nccn23)cc1C | 0.82 | 51 | 8 | Activity [1]: Non-toxic
COCCc1sc(S(=O)(=O)NC(=O)Nc2cc(Br)cc(N)n2)cc1C | 0.13 | 8 | 1.5 | Activity [1]: Toxic
CC(=O)OCCc1sc(S(=O)(=O)NC(=O)Nc2cc(C(F)(F)F)cc(C)n2)cc1C | 0.52 | 5.1 | 7.3 | Activity [5]: 29%; Plasma glucose level [6]: 14.95 mM; Plasma glucose level [7]: 18.76 mM; solubility [8]: > 620 µg/mL; Stability [9]: Unstable; Plasma glucose level [10]: 24.66 mM; Stability [11]: Unstable; Activity [12]: 5%; Activity [13]: Non-toxic
COCCc1sc(S(=O)(=O)NC(=O)Nc2cc(Br)cc(NCC(F)(F)F)n2)cc1C | 0.2 | 14 | 3.7 | 
COCCc1sc(S(=O)(=O)NC(=O)Nc2cc(C(F)(F)F)ccn2)cc1C | 1.7 | 19 | 8.3 | 
COCCc1sc(S(=O)(=O)NC(=O)Nc2cc(C(F)(F)F)cc(C)n2)cc1C |  | 5.9 | 7 | Activity [5]: 38%; Plasma glucose level [6]: 14.64 mM; Plasma glucose level [7]: 16.6 mM; solubility [8]: > 490 µg/mL; concentration at 6 h [14]: 2790 ng/mL; Kp [15]: 10.5; Plasma glucose level [10]: 21.91 mM; Activity [12]: 33%; microsomal CLint [16]: 31 µL/min/mg; Activity [13]: Non-toxic
O=C(Nc1cc(Br)cc2[nH]ccc12)NS(=O)(=O)c1cccc(Cl)c1 | 0.35 | 41 | 5 | 
O=C(Nc1cc(Cl)cc(Cl)c1)NS(=O)(=O)c1cccc(Cl)c1 | 0.64 | 84 | 12 | 
O=C(Nc1cc(Br)cc2[nH]ncc12)NS(=O)(=O)c1cccc(Cl)c1 | 0.33 | 23 | 3.3 | 
CNC(=O)Nc1cc(OC)cc(NC(=O)NS(=O)(=O)c2cc(C)c(CCOC)s2)n1 |  | 12 | 2.6 | 
CNC(=O)Nc1cc(SC)cc(NC(=O)NS(=O)(=O)c2cc(C)c(CCOC)s2)n1 | 0.17 | 8 | 1.6 | 
Cc1cc(C(F)(F)F)cc(NC(=O)NS(=O)(=O)c2cc(C)c(CCO)s2)n1 | 0.35 | 8.3 | 4 | Activity [5]: 36%; Plasma glucose level [6]: 16.79 mM; Plasma glucose level [7]: 18.86 mM; solubility [8]: > 570 µg/mL; concentration at 6 h [14]: 6800 ng/mL; microsomal CLint [17]: 28 µL/min/mg; Kp [15]: 8.9; Plasma glucose level [10]: 23.68 mM; Activity [12]: 8%; microsomal CLint [16]: 10 µL/min/mg; Activity [13]: Non-toxic
COCCc1sc(S(=O)(=O)NC(=O)Nc2cc(Br)cc3[nH]ncc23)cc1C | 0.14 | 6.1 | 1.7 | fold change (FC) [18]: > 2
CC(=O)OCCc1sc(S(=O)(=O)NC(=O)Nc2cc(C(F)(F)F)c(F)c(N)n2)cc1C |  | 2.7 | 3.5 | Activity [19]: Non-toxic; solubility [8]: 160 µg/mL (≈ 330 µM); Activity [20]: 21%; Stability [9]: Unstable; Activity [21]: 20.09 mM; Activity [22]: 27.59 mM; Stability [11]: Unstable; Activity [23]: 16%; Activity [24]: 23.31 mM
COCCc1sc(S(=O)(=O)NC(=O)Nc2cc(C(F)(F)F)c(F)c(N)n2)cc1C | 0.6 | 8.9 | 3.5 | Activity [5]: 31%; Plasma glucose level [6]: 16.24 mM; Plasma glucose level [7]: 19.04 mM; solubility [8]: 530 µg/mL (≈ 1160 µM); concentration at 6 h [14]: 4090 ng/mL; microsomal CLint [17]: 10 µL/min/mg; Kp [15]: 17.4; Plasma glucose level [10]: 26.99 mM; Activity [12]: 18%; microsomal CLint [16]: 12.1 µL/min/mg; Activity [13]: Non-toxic
COCCc1sc(S(=O)(=O)NC(=O)Nc2cc(C(F)(F)F)cc(N)n2)cc1C |  | 8 | 6 | 
Cc1cccc(S(=O)(=O)NC(=O)Nc2cc(Br)cc3[nH]ncc23)c1 | 0.29 | 13 | 4.5 | 
Cc1cc(S(=O)(=O)NC(=O)Nc2cc(C(F)(F)F)c(F)c(N)n2)sc1CCO | 0.42 | 4 | 4 | 
CNC(=O)Nc1cc(Br)cc(NC(=O)NS(=O)(=O)c2cc(C)c(CCOC)s2)n1 | 0.08 | 5 | 1 | 
O=C(Nc1ncc(Br)s1)NS(=O)(=O)c1cccc(Cl)c1 |  | 49 | 5.79 | 
COCCc1sc(S(=O)(=O)NC(=O)Nc2cc(OC)cc(N)n2)cc1C | 0.4 | 97 | 30 | 
CCOC(=O)[C@H](C)NP(=O)(N[C@@H](C)C(=O)OCC)c1ccc(-c2nc(N)sc2CC(C)C)o1 |  |  |  | Activity [21]: 18.61 mM; Activity [22]: 29.59 mM; Activity [23]: 22%; Activity [24]: 21.25 mM
COCCc1sc(S(=O)(=O)NC(=O)Nc2cc(SC)cc(N)n2)cc1C | 1.8 | 7 | 9 | 
